# Source: PubChem BioAssay
# Rev-erbA mod – modulators of human Rev-erb alpha DNA binding. 370,000 tested, 0.79% active. Rev-erbα–FITC-DNA binding, fluorescence polarization, 90 min. activity, % at 10 µM. P20393;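 active = activity above about 14%, limit read from the data; passing the limit was not always enough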;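 note: 0% = DMSO wells with 35 nM protein and 100% = DMSO wells with 750 nM protein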
# PG9 binder – PG9 antibody binding by small molecule; TR-FRET gp120-PG9 antibody binding; inhibition, % at 6.7 µM; 360,000 tested, 0.43% active; in the data active = inhibition above about 8.5%
# NR2E3 ag-1 – activates human photoreceptor nuclear receptor NR2E3 | Q9Y5X4 | GST-NR2E3/biotin-RetCOR TR-FRET, 1536-well | inhibition of corepressor binding, % at 4.78 µM | 320,000 tested, 0.12% active | AID 2300;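 active = percent inhibition above the cutoff of mean plus 3 SD of all tested compounds, set per screening campaign, cut at about 20% in these data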;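 note: 0% = DMSO wells and 100% = biotin wells as full block of FRET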
# Target sequence (Q9Y5X4 whole entry, looked up): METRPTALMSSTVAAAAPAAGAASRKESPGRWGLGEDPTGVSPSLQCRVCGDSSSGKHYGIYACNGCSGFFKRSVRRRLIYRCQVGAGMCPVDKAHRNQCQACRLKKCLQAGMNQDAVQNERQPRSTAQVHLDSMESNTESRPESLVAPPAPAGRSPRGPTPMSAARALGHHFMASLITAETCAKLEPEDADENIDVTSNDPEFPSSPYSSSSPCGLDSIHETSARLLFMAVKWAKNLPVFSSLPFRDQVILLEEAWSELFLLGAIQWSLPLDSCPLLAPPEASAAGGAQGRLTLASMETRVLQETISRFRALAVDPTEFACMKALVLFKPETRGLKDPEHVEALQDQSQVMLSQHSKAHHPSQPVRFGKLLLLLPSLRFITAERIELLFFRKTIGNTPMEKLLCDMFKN
#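 System: GST-NR2E3 and biotin-RetCOR proteins; probe or stimulus: 7 nM biotin-RetCOR; doses: compound at 4.8 µM, single dose; schedule: Compound–protein incubation for 5 h at 4 °C; detection: time-resolved FRET; read-out: percent inhibition; controls: biotin wells as high control, 0.6% DMSO wells as low control; format: 1536-well plates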
# MC4R antagonist – blocks human MC4R cAMP signaling | P32245 | MC4R-expressing cells, MTII-stimulated cAMP, LANCE TR-FRET | inhibition, % at 6.5 µM | 360,000 tested, 0.48% active | AID 540295;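 active = inhibition above its plate's cutoff, the mean of tested wells on that plate plus 3 SD, cut at about 29% in these data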;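 note: 0% = Melanotan II alone and 100% = Melanotan II plus saturating MCL0020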
#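 Test system: U2OS cells stably expressing human melanocortin 4 receptor (MC4R); also added: Melanotan II challenge; compound: 6.5 µM single dose; timing: 30-min compound preincubation, 1-h Melanotan II challenge, 1-h detection, room temperature; signal: Eu-cAMP/anti-cAMP TR-FRET, emission 671 nm; repeats: one well per compound, no replicates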
# NR2E3 ag-2 – activates human NR2E3 receptor; 360,000 tested, 0.35% active; CHO-S Gal4-NCOR/VP16-NR2E3 two-hybrid, luciferase; inhibition of corepressor binding, % at 3.98 µM;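 active = inhibition above the mean of all tested compounds plus 3 SD, cut at about 70% in these data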;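 note: 0% = DMSO with NR2E3 transfected cells and 100% = cells lacking NR2E3 construct; higher means lower luciferase signal from less NR2E3 corepressor binding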
# MC4R ag barr – human MC4R agonism via beta-arrestin; P32245; U2OS MC4R beta-arrestin complementation, luminescence; percent of melanotan II response, DMSO zero; activation, % at 8.9 µM; 360,000 tested, 0.98% active; AID 540308;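 active = activation above a per-plate cutoff, the mean activation of sample wells on that plate plus 3 SD, cut at about 8% in these data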
# NR1D1 mod conf – confirmation of modulators of human Rev-erb alpha DNA binding | shares compounds with Rev-erbA mod | Rev-erb alpha FITC-DNA binding, fluorescence polarization, 90 min | activation, % at 25 µM | 3,000 tested, 61% active | AID 1259319;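 active = activation at or above a set limit, or at least 3 SD above the negative control mean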;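 note: 0% = 35 nM protein with DMSO and 100% = 750 nM protein high control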
# RORg DNA counter – affects RORgamma DNA binding in a Rev-erb alpha counter-screen | shares compounds with Rev-erbA mod | purified RORgamma protein-FITC-DNA binding, fluorescence polarization | IC50, µM | 910 tested, 8% active;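 active = Compounds whose fitted half-maximal concentration for disrupting protein-DNA binding is below 10 micromolar; the record names Rev-erb in its text, so the target is in doubt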
# An asterisk follows results filed as active; i = inactive; · = no result given. Sampled rows, rich in hits. Any-hit rate of the full collection: about 2.7%.
SMILES,Rev-erbA mod,PG9 binder,NR2E3 ag-1,MC4R antagonist,NR2E3 ag-2,MC4R ag barr,NR1D1 mod conf,others
CCC(C)Sc1ccc(-c2nc3ccc(Cl)cn3c2NCc2ccccc2)cc1 (centres undefined),26*,1,·,7,-20,2,15,
O=S1(=O)c2ccc(N3CCSCC3)cc2Oc2ccccc2CN1Cc1cn(Cc2cccc(C(F)(F)F)c2)nn1,18*,·,·,·,·,·,10,
CC(/C=N\NC(=O)c1cc(C)oc1C)=C\c1ccccc1,-3,-3,-2,4,-62,-3,·,
Cc1ccccc1NC(=O)CSc1nc2cc3c(cc2cc1C)CCC3,102*,-2,5,-19,1,3,23*,
COc1ccc(O)c(/C=N/NC(=S)NCCc2ccccc2)c1,6,1,4,-9,35,7,·,
COc1ccc(Cl)cc1C(=O)Nc1cccc(-c2ccc3nncn3n2)c1,128*,4,-164,9,20,1,183*,RORg DNA counter=>40
COc1ccccc1/C=N/NC(=Nc1ccc(C)cc1)c1nc2ccccc2s1,·,·,1,·,·,·,·,
Cc1nn(C)c(C)c1NC(=O)CSc1nc(Cc2ccccc2)nc2c1cnn2-c1ccccc1,181*,-1,2,1,-1,0,76*,
Cc1cc(Br)cn2c(Cc3cccc(F)c3)c(-c3cccc(Cl)c3)nc12,19*,4,·,·,·,·,8,
Cc1cc([N+](=O)[O-])nn1CC(=O)Nc1cc(F)ccc1F,-1,-2,0,13,-34,-1,·,
CC(Oc1ccccc1)c1nnc(N)s1 (centres undefined),-2,-1,0,-6,25,4,·,
COc1cc(C(=O)NCc2ccc(-c3nc4ccccc4o3)cc2)cc(OC)c1OC,26*,11*,2,0,-5,-2,11,
Cn1c(=O)c(Nc2ccc(Cl)cc2)c2c3c(cccc31)C(=O)c1ccccc1-2,24*,-1,2,·,·,·,12,
COc1cc(OC)cc(C(=O)Oc2ccc(/C=N/Nc3nc4ccccc4s3)cc2OC)c1,5,-2,1,2,-132,-2,·,
O=C(COc1ccc(Cl)cc1Cl)N/N=C/c1cccnc1,4,-4,1,-3,-22,-3,·,
CC1CCN(CC(=O)Nc2ccccc2-c2ccccc2)CC1,4,-1,0,0,26,0,·,
CC(C)CNS(=O)(=O)c1cc(C(=O)OC2CCOC2=O)c(Cl)cc1Cl (centres undefined),4,1,0,25,-15,2,·,
C/C(=N\NC(=O)C1COc2ccccc2O1)c1ccccn1 (centres undefined),1,-1,-2,0,-20,-3,·,
Cc1cc(C)cc(OCC(=O)Nc2ccc(CN3CCCCC3)cc2)c1,-5,0,-1,1,-1,-1,·,
O=C(OCc1cc2ccccc2[nH]c1=O)c1cccs1,27*,1,-1,12,-1,-1,24*,
Cn1nc2c3ccccc3n(Cc3ccccc3)c2nc1=S,30*,1,0,4,-43,0,23*,
CCc1ccc(NC(=O)c2cnc(SC)nc2C)cc1,-5,-1,·,0,-13,0,·,
O=C(CSC1=Nc2ccccc2C2CC=NN12)Nc1ccc(F)c(F)c1F (centres undefined),18*,2,2,-7,-9,5,6,
O=C(O)c1ccccc1C(c1ccccc1)c1ccccc1O (centres undefined),54*,0,·,-4,7,-1,45*,RORg DNA counter=>40
Cc1cccc(-c2nc3c(c(=O)c4ccccc4n3C)c(=O)n2-c2ccccc2)c1,40*,-1,1,11,-21,-4,29*,
SMILES,Rev-erbA mod,PG9 binder,NR2E3 ag-1,MC4R antagonist,NR2E3 ag-2,MC4R ag barr,NR1D1 mod conf,others
CC(C)C[C@H](CO)N(Cc1ccccc1)S(=O)(=O)N(Cc1ccccc1)[C@@H](CO)CC(C)C,-2,-1,·,21,-19,-1,·,
N#CC(C(=O)Nc1ccccc1)=C1Nc2ccccc2N1,7,-1,-2,1,-31,1,·,
Cc1ccc(S(=O)(=O)c2nnn3c2nc(NCCCN2CCCC2=O)c2ccccc23)cc1C,-2,-1,0,-33,12,3,·,
CCOC(=O)c1nn(-c2ccc(Cl)cc2)c2nc(-c3ccc(C)cc3)c(C#N)c(=O)n12,36*,0,-1,9,-6,0,37*,RORg DNA counter=>40
CC(=O)Nc1ccc(OCc2ccc3c(c2)OCO3)cc1,1,1,1,-3,-102,1,·,
O=C(CN1C(=O)C2CCCN2c2ncc(Cl)cc21)NCc1ccc2c(c1)OCO2 (centres undefined),46*,1,·,-5,14,-1,36*,
Cc1ccccc1NC(=O)CSc1nc2c(c(-c3ccco3)c1C#N)CCCC2,15,·,1,8,-10,0,·,
CC1=C(/C=C/C(C)=C/C=C/C(C)=C\C(=O)O)C(C)(C)CCC1,0,-2,-3,10,-30,0,·,
CC(C)S(=O)(=O)c1nsc2nc(=O)c(/C=C3\C=Nc4ccccc43)c(N)n12,2,-2,1,9,1,-1,·,
COc1ccccc1N=Nc1nc(-c2ccccc2)c(-c2ccccc2)[nH]1,35*,-1,0,17,-25,-7,41*,RORg DNA counter=1.1*
CCc1ccc(Nc2n[n+](-c3ccccc3)c(-c3ccc(OCc4ccccc4)cc3)s2)cc1,16*,0,2,10,-6,1,5,
CCc1nnc(NC(=O)CSc2nc3c(cc2C#N)CCCC3)s1,34*,-1,1,9,-96,0,23*,
Cc1cccc(Nc2nc3c(S(=O)(=O)c4ccccc4)nnn3c3ccccc23)c1,39*,2,3,15,-17,-1,8,
c1ccc(CNc2nc(NCC3CC3)nc3cc(-c4ccccc4)sc23)cc1,10,0,·,14,-5,7,·,
CC(C)(C)c1nc(SCC(=O)Nc2ccc3c(c2)OCCO3)c2ccccc2n1,73*,3,0,-2,14,5,35*,RORg DNA counter=3*
